From PubChem
Yeast life ext – compounds extending yeast replicative lifespan, primary screen, S. cerevisiae, OD615. inhibition of the nicotinamide effect, % at 10 µM. AID 775, 2007. 130,000 tested, 0.68% active. S. cerevisiae growth with nicotinamide; deaD strain in restrictive glucose medium;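 active = inhibition above a set limit, placed 3 SD over the median of all compounds, cut at about 26% in these data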
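assay system = DeaD-strain S. cerevisiae | measured by = absorbance at 615 nm | probe or stimulus = nicotinamide 1.5 mM | buffer or medium = CSMM-D glucose medium, restrictive | times = 48 h at 30 °C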
BB579 growth dn – growth inhibitors of yeast BB579 in restrictive medium, primary screen, yeast lifespan-shortening project, S. cerevisiae | OD615, 48 h | 140,000 tested, 0.51% active | AID 804, 2007 | inhibition, % at 10 µM;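 active = inhibition above a set limit, 3 SD over the mean compound inhibition, cut at about 44% in these data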
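test system = yeast BB579 (DeaD) | buffer or medium = restrictive CSMM-D medium | doses = single compound dose of 10 µM, 0.25% DMSO final | times = 4 h preincubation and 48 h exposure at 30 °C | technique = culture absorbance at 615 nm | benchmarks = amphotericin B 10 µg/mL, positive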
HMGR II inh – inhibitors of E. faecalis class II HMGR, primary screen, biochemical, Enterococcus faecalis. HMG-CoA reductase (Enterococcus faecalis, mvaE). purified E. faecalis HMGR, NADPH absorbance 340 nm kinetic. inhibition, % at 10 µM. 190,000 tested, 0.41% active. AID 1066, 2008;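 active = inhibition above a set limit, the median over all tested compounds plus 3 SD, cut at about 9.5% in these data; inconclusive = no clear call, values can overlap the other calls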;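 note: enzyme runs in reverse so mevalonate oxidation gives rising NADPH absorbance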
RAM inhibit – inhibitors of the yeast RAM network, primary screen, dse1pr::URA3 reporter, 5-FOA selection; inhibition, % at 50 µM; 190,000 tested, 1.8% active; AID 868, 2007; S. cerevisiae dse1pr::URA3 reporter, 5-FOA growth OD615, 2 d; analog-sensitive cbk1-as2 kinase mutant strain;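 active = inhibition above a set limit, 3 SD over mean compound inhibition, cut at about 8.4% in these data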;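 note: inhibition rescues growth on 5-FOA so higher OD means more RAM inhibition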
Insulin prom inh – inhibitors of insulin promoter-driven GFP, primary screen, imaging, TRM-6 cells, eGFP reporter, cell count | reporter expression induced with tamoxifen | inhibition, % at 2 µM | 130,000 tested, 0.9% active | AID 1273, 2008;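 active = inhibition above the mean plus 3 SD, with well images judged a real hit on visual review, cut at about 60% in these data, passing the limit was not always enough; inconclusive = inhibition over the cutoff but images rejected on review; inactive = inhibition not above the cutoff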
Each line names hits and unclear results; the compound was inactive in the other large screens. Rows were chosen to be rich in hits. Some 3.7% of all compounds tested hit in one or more screens of this group.

COc1ccc(CCNC(=O)c2ccccc2Cl)cc1OC	HMGR II inh 18 (no result: Yeast life ext, BB579 growth dn, Insulin prom inh)
CCOC(=O)CCc1nc2ccccc2[nH]1	none (no result: Insulin prom inh)
CCn1c(=O)cc(OCC(=O)NCc2cccs2)c2ccccc21	none (no result: Yeast life ext, BB579 growth dn)
O=C(CCc1nnc(CCCCc2ccccc2)o1)NCc1cccc(F)c1	none (no result: Yeast life ext, BB579 growth dn)
COc1cc(C(=O)NNC(=S)NCc2ccco2)cc(OC)c1OC	none (no result: Yeast life ext, BB579 growth dn, Insulin prom inh)
CCOC(=O)N1CCN(C(=O)/C=C/c2cccc([N+](=O)[O-])c2)CC1	none (no result: Yeast life ext, BB579 growth dn)
CCOC(=O)/C(=N\Nc1cc(Cl)ccc1Cl)N1CCN(CC)CC1	none (no result: Insulin prom inh)
COc1nc(NCCO)nc(Nc2ccccc2F)n1	none (no result: Yeast life ext, BB579 growth dn, Insulin prom inh)
COc1ccc(S(=O)(=O)Nc2ccc3c(c2)OCO3)cc1	none
O=C(CCCc1ccccc1)Nc1ccc2c(c1)OCCO2	none (no result: Yeast life ext, BB579 growth dn, Insulin prom inh)
Cc1nc(=S)c2ccccc2[nH]1	HMGR II inh 15
Nn1c(-c2cccs2)nc2sc3c(c2c1=O)CCCC3	RAM inhibit 9.0
Nc1cccc2c1C(=O)N(C(=O)c1cccc(S(=O)(=O)N3CCCCCC3)c1)C2=O	none
CCOC(=O)c1ccc(NC(=O)Cn2c(-c3nonc3N)nc3ccccc32)cc1	none (no result: Yeast life ext, BB579 growth dn)
O=[N+]([O-])c1ccc(N/N=C/c2sc(N3CCOCC3)nc2-c2ccccc2)c(S(=O)(=O)Nc2ccccc2Cl)c1	RAM inhibit 8.4 (no result: Yeast life ext, BB579 growth dn, Insulin prom inh)
O=C(N=Nc1c(O)n(Cc2ccccc2)c2ccccc12)c1ccc(O)cc1	none
COc1ccc(Cl)cc1N(C(=O)Nc1cccc(Cl)c1)C1=NCC(C)S1 (stereo not given)	none
O=C(c1ccc(Cl)cc1)[C@@H]1[C@@H]2C(=O)N(c3cccc4ccccc34)C(=O)[C@@H]2C2c3ccccc3C=NN21 (stereo not given in full)	none
C/C(=N\Nc1ccc([N+](=O)[O-])cc1)c1ccc(N)cc1	BB579 growth dn 97
CSc1nc(-c2ccccc2)nn1S(=O)(=O)c1ccccc1	none (no result: Yeast life ext)
Cc1ccc(CNC(=O)COC(=O)c2cnc(C)cn2)cc1	none (no result: Yeast life ext, BB579 growth dn, Insulin prom inh)
CN1C(=O)C(CC(=O)NCC2CCCCC2)SC1=Nc1ccccc1 (stereo not given)	none (no result: Yeast life ext, BB579 growth dn, Insulin prom inh)
Cc1ccc(S(=O)(=O)N2CCC(=O)N(C(COCc3cccc(Cl)c3)C(C)C)CC2)cc1 (stereo not given)	RAM inhibit 8.6
COc1ccc(C2C3=C(CCCC3=O)Nc3nc(SCc4ccccc4)nn32)cc1OC (stereo not given)	none
Cc1ccc(-c2nc(NCc3ccco3)c3ccccc3n2)cc1	none
COc1ccc(CCNC(=O)CSc2cn(Cc3ccccc3)c3ccccc23)cc1OC	RAM inhibit 10
O=c1oc2ccccc2cc1-c1cn2cccnc2n1	BB579 growth dn 53 (no result: Insulin prom inh)
C=CCn1c(O)c(C(CC)=Nc2ccccc2NC(=O)CC)c(=O)[nH]c1=O	none
O=C(NCc1ccc(F)cc1)c1ccccc1OCc1ccccc1	RAM inhibit 10
COCCCN1C(=O)C(O)=C(C(=O)c2ccco2)C1c1ccc(Br)cc1 (stereo not given)	RAM inhibit 9.1
CCOc1ccccc1-c1nc(-c2cccc(Br)c2)no1	RAM inhibit 8.7
Cc1nc2cc(C(=O)N3c4ccccc4CC3C)ccc2s1 (stereo not given)	none (no result: Yeast life ext, BB579 growth dn, Insulin prom inh)
CN(C)S(=O)(=O)c1ccc(C(=O)Nc2cc(S(=O)(=O)Nc3ccccc3Cl)ccc2N2CCCCC2)cc1	RAM inhibit 8.6
CCN(CC)CCNC(=O)c1ccc(Sc2ccc(Cl)cc2)c(NC(C)=O)c1	none (no result: Yeast life ext, BB579 growth dn, Insulin prom inh)
O=c1c2ccccc2sn1-c1cc(S(=O)(=O)N2CCOCC2)ccc1N1CCOCC1	RAM inhibit 9.2
CC(=O)c1c(Nc2ccc3c(c2)OCCO3)oc(C)cc1=O	Yeast life ext 27 (no result: Insulin prom inh)
CCc1cc(C(=O)OC)c(NC(=O)c2cc(Br)cs2)s1	RAM inhibit 10
COc1ccc(Cn2nnc3c(=O)[nH]c(C(=O)NCCc4ccc(F)cc4)nc32)cc1OC	Insulin prom inh 90
COc1ccc(CNc2nc3c(c(=O)n(Cc4ccc(Br)cc4)c(=O)n3C)n2C)cc1	RAM inhibit 8.8
Cc1nn(C(=O)c2nn(C)cc2[N+](=O)[O-])c(C)c1Cl	none (no result: Yeast life ext, BB579 growth dn, Insulin prom inh)
O=c1c(-c2nnc(SCc3ccc(Cl)c(Cl)c3)o2)cccn1Cc1ccccc1	RAM inhibit 10.6
O=C(c1cccc(C(F)(F)F)c1)C1CCCN(Cc2cccn2-c2ccccn2)C1 (stereo not given)	none (no result: Yeast life ext, BB579 growth dn)
CC(=O)c1c(C)oc2ccc(N(C(=O)C3CCCCC3)S(=O)(=O)c3cc([N+](=O)[O-])ccc3C)cc12	RAM inhibit 9.7 (no result: Insulin prom inh)
